Laboratory results taken from ChEMBL document CHEMBL1140861, “Short antisense oligonucleotides with novel 2'-4' conformationaly restricted nucleoside analogues show improved potency without increased toxicity in animals” (J Med Chem, 2009).
Active and inactive are the calls of the source. The rule behind the calls is not given here.

Experiments:
Mus musculus [1] = test: Hepatotoxicity in BALB/c mouse assessed as increase in liver ALT level at 32 mg/kg, ip after 72 hrs; type: toxicity, organism-based; design: dose 32 mg/kg, route intraperitoneal; details: in vivo
Method in brief: (§1)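 Balb/c mice, 6 weeks old, n = 4 per dose group, single ip doses of 32, 66 or 100 mg/kg; killed 72 h after administration; serum ALT and liver PTEN mRNA quantified after sacrifice; errors as sd.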

Mus musculus [2] = test: Reduction of PTEN mRNA level in BALB/c mouse liver at 66 mg/kg, ip after 72 hrs; type: functional, organism-based; design: dose 66 mg/kg; method in brief: as §1
Mus musculus [3] = test: Reduction of PTEN mRNA level in BALB/c mouse liver at 100 mg/kg, ip after 72 hrs; type: functional; method in brief: as §1
Mus musculus [4] = species: Mus musculus; test: Binding affinity to mouse PTEN mRNA assessed as melting temperature
Method in brief: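 Tm of ASO–RNA duplex, i.e. melting temperature of the ASO hybridised to its complementary RNA.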

Mus musculus [5] = test: Reduction of PTEN mRNA level in BALB/c mouse liver at 60 mg/kg, ip after 72 hrs; type: functional, organism-based; design: dose 60 mg/kg
Mus musculus [6] = test: Reduction of PTEN mRNA level in BALB/c mouse liver at 32 mg/kg, ip after 72 hrs; type: functional, organism-based; design: dose 32 mg/kg; method in brief: as §1
Mus musculus [7] = test: Reduction of PTEN level in ip dosed BALB/c mouse liver at 37 mg/kg by Western blot analysis; type: functional, organism-based; design: dose 37 mg/kg
Mus musculus [8] = test: Hepatotoxicity in BALB/c mouse assessed as increase in liver ALT level at 66 mg/kg, ip after 72 hrs; type: toxicity, organism-based; design: dose 66 mg/kg, route intraperitoneal; details: in vivo; method in brief: as §1
Mus musculus [9] = test: Hepatotoxicity in BALB/c mouse assessed as increase in liver ALT level at 60 mg/kg, ip after 72 hrs; type: toxicity, organism-based; design: dose 60 mg/kg, route intraperitoneal; details: in vivo
Mus musculus [10] = test: Reduction of PTEN mRNA level in ip dosed BALB/c mouse liver after 72 hrs; type: functional
Mus musculus [11] = test: Metabolic stability in BALB/c mouse liver assessed as antisense oligonucleotide level at 18 mg/kg; type: ADME, organism-based; design: dose 18 mg/kg; details: in vivo
bEND = test: Reduction in mouse PTEN mRNA level expressed in mouse bEND cells; type: functional, cell-based
Method in brief: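 bEND mouse brain endothelial cells transfected with ASO using lipofectin; PTEN mRNA reduction measured over a dose range; IC50 taken from dose-response curves.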

Mus musculus [12] = test: Reduction of PTEN mRNA level in ip dosed BALB/c mouse liver administered twice a week for 3 weeks measured after 72 hrs of last dose; type: functional
Method in brief: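 Male Balb/c mice, 6 weeks old, dosed ip twice weekly for 3 weeks at 0.5, 1.5, 4.7 and 15 mg/kg (two ASOs) or 0.7, 2.3, 7.2 and 23 mg/kg (MOE control); sacrificed 72 h after last dose; ALT, liver PTEN mRNA, liver and spleen weights and body weight gain assessed; ED50 derived; errors as sd.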

Mus musculus [13] = test: Hepatotoxicity in ip dosed BALB/c mouse assessed as increase in liver ALT level at 5 to 10 times of ED50 after 72 hrs; type: toxicity, organism-based; details: in vivo
Mus musculus [14] = test: Hepatotoxicity in BALB/c mouse assessed as increase in liver ALT level at 100 mg/kg, ip after 72 hrs; type: toxicity, organism-based; design: dose 100 mg/kg, route intraperitoneal; details: in vivo; method in brief: as §1
Mus musculus [15] = test: Reduction of PTEN mRNA level in BALB/c mouse liver at 37 mg/kg, ip after 72 hrs; type: functional, organism-based; design: dose 37 mg/kg
Homo sapiens = test: Decrease in low density lipoprotein cholesterol level in normal human at 50 to 400 […] by standard enzyme-based colorimetric assay; type: functional, organism-based; design: scale not given: the % may be the effect or the level left
Mus musculus [16] = test: Hepatotoxicity in BALB/c mouse assessed as increase in liver ALT level at 35 mg/kg, ip after 72 hrs; details: in vivo
Mus musculus [17] = test: Hepatotoxicity in BALB/c mouse assessed as increase in liver ALT level at 35 mg/kg, ip after 72 hrs; type: toxicity, organism-based; design: dose 35 mg/kg, route intraperitoneal; details: in vivo
Method in brief: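 Single ip injection of 35 mg/kg ASO into male Balb/c mice, 6 weeks old, n = 4 per group, saline control; sacrificed 72 h after dosing and ALT recorded; ANOVA with Tukey's post hoc test.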

Mus musculus [18] = test: Hepatotoxicity in BALB/c mouse assessed as increase in liver ALT level at 35 mg/kg, ip after 72 hrs; details: in vivo; remark: listed apart in the source

Cc1cn([C@@H]2O[C@@]3(COP(O)(=S)O[C@H]4[C@H]5OC[C@]4(COP(O)(=S)O[C@H]4C[C@H](n6cc(C)c(=O)[nH]c6=O)O[C@@H]4COP(O)(=S)O[C@H]4[C@@H](O)[C@H](n6cnc7c6N=CNC7N)O[C@@H]4COP(O)(=S)O[C@H]4[C@@H](O)[C@H](n6cnc7c(=O)[nH]c(N)nc76)O[C@@H]4COP(O)(=S)O[C@H]4[C@@H](O)[C@H](n6ccc(N)nc6=O)O[C@@H]4COP(O)(=S)O[C@H]4[C@@H](O)[C@H](n6cnc7c(N)ncnc76)O[C@@H]4COP(O)(=S)O[C@H]4[C@@H](O)[C@H](n6ccc(N)nc6=O)O[C@@H]4COP(O)(=S)O[C@H]4[C@@H](O)[C@H](n6cc(C)c(=O)[nH]c6=O)O[C@@H]4COP(O)(=S)O[C@H]4[C@@H](O)[C@H](n6cnc7c(=O)[nH]c(N)nc76)O[C@@H]4COP(O)(=S)O[C@H]4[C@@H](O)[C@H](n6cnc7c(=O)[nH]c(N)nc76)O[C@@H]4COP(O)(=S)O[C@H]4[C@@H](O)[C@H](n6ccc(N)nc6=O)O[C@@H]4COP(O)(=S)O[C@H]4[C@H]6OC[C@]4(COP(O)(=S)O[C@H]4[C@H]7OC[C@]4(CO)O[C@H]7n4cc(C)c(=O)[nH]c4=O)O[C@H]6n4cc(C)c(N)nc4=O)O[C@H]5n4cc(C)c(=O)[nH]c4=O)CO[C@@H]2[C@@H]3O)c(=O)nc1N (some centres not stated)
Activity (Mus musculus [1]): Non-toxic | Activity (Mus musculus [2]): Active | Activity (Mus musculus [3]): Active | Tm (Mus musculus [4]): 60.6 °C | Activity (Mus musculus [5]): Active | Activity (Mus musculus [6]): Active | Activity (Mus musculus [7]): Active | Activity (Mus musculus [8]): Toxic | Activity (Mus musculus [9]): Non-toxic | ED50 (Mus musculus [10]): 6 mg/kg | Stability (Mus musculus [11]): 25 µg/g | IC50 (bEND): 4.9 nM | ED50 (Mus musculus [12]): 2.1 mg/kg | Activity (Mus musculus [13]): Toxic | Activity (Mus musculus [14]): Toxic | Activity (Mus musculus [15]): Active

COCCO[C@@H]1[C@H](SP(=O)(O)OC[C@H]2O[C@@H](n3cc(C)c(=O)[nH]c3=O)[C@H](OCCOC)[C@@H]2SP(=O)(O)OC[C@H]2O[C@@H](n3cc(C)c(N)nc3=O)[C@H](OCCOC)[C@@H]2SP(=O)(O)OC[C@H]2O[C@@H](n3cnc4c(N)ncnc43)C[C@@H]2SP(=O)(O)OC[C@H]2O[C@@H](n3cnc4c(=O)[nH]c(N)nc43)C[C@@H]2SP(=O)(O)OC[C@H]2O[C@@H](n3cc(C)c(=O)[nH]c3=O)C[C@@H]2SP(=O)(O)OC[C@H]2O[C@@H](n3cc(C)c(N)nc3=O)C[C@@H]2SP(=O)(O)OC[C@H]2O[C@@H](n3cc(C)c(=O)[nH]c3=O)C[C@@H]2SP(=O)(O)OC[C@H]2O[C@@H](n3cnc4c(=O)[nH]c(N)nc43)C[C@@H]2SP(=O)(O)OC[C@H]2O[C@@H](n3cc(C)c(N)nc3=O)C[C@@H]2SP(=O)(O)OC[C@H]2O[C@@H](n3cc(C)c(=O)[nH]c3=O)C[C@@H]2SP(=O)(O)OC[C@H]2O[C@@H](n3cc(C)c(=O)[nH]c3=O)C[C@@H]2SP(=O)(O)OC[C@H]2O[C@@H](n3cc(C)c(N)nc3=O)C[C@@H]2SP(=O)(O)OC[C@H]2O[C@@H](n3cnc4c(=O)[nH]c(N)nc43)[C@H](OCCOC)[C@@H]2SP(=O)(O)OC[C@@H]2O[C@H](n3cc(C)c(N)nc3=O)[C@@H](OCCOC)[C@H]2SP(=O)(O)OC[C@@H]2O[C@H](n3cnc4c(N)ncnc43)[C@@H](OCCOC)[C@H]2SP(=O)(O)OC[C@@H]2O[C@H](n3cc(C)c(N)nc3=O)[C@@H](OCCOC)[C@H]2SP(=O)(O)OC[C@@H]2O[C@H](n3cc(C)c(N)nc3=O)[C@@H](OCCOC)[C@H]2O)[C@@H](COP(=O)(O)S[C@H]2[C@@H](OCCOC)[C@H](n3cc(C)c(N)nc3=O)O[C@@H]2COP(=O)(O)S[C@H]2[C@@H](OCCOC)[C@H](n3cnc4c(=O)[nH]c(N)nc43)O[C@@H]2CO)O[C@H]1n1cc(C)c(N)nc1=O
Activity (Homo sapiens): 6%

Cc1cn([C@@H]2O[C@@]3(COP(O)(=S)O[C@@H]4[C@@H](OP(O)(=S)OC[C@H]5O[C@@H](n6cc(C)c(=O)[nH]c6=O)[C@H](O)[C@@H]5OP(O)(=S)OC[C@H]5O[C@@H](n6cnc7c(=O)[nH]c(N)nc76)[C@H](O)[C@@H]5OP(O)(=S)OC[C@H]5O[C@@H](n6cnc7c(=O)[nH]c(N)nc76)[C@H](O)[C@@H]5OP(O)(=S)OC[C@H]5O[C@@H](n6ccc(N)nc6=O)[C@H](O)[C@@H]5OP(O)(=S)OC[C@H]5O[C@@H](n6cc(C)c(=O)[nH]c6=O)[C@H](O)[C@@H]5OP(O)(=S)OC[C@H]5O[C@@H](n6cnc7c(=O)[nH]c(N)nc76)[C@H](O)[C@@H]5OP(O)(=S)OC[C@H]5O[C@@H](n6ccc(N)nc6=O)[C@H](O)[C@@H]5OP(O)(=S)OC[C@H]5O[C@@H](n6cnc7c(N)ncnc76)[C@H](O)[C@@H]5OP(O)(=S)OC[C@H]5O[C@@H](n6cnc7c(=O)[nH]c(N)nc76)[C@H](O)[C@@H]5OP(O)(=S)OC[C@@]56CO[C@@H]([C@H](n7cc(C)c(N)nc7=O)O5)[C@@H]6OP(O)(=S)OC[C@@]56CO[C@@H]([C@H](n7cc(C)c(=O)[nH]c7=O)O5)[C@@H]6O)O[C@@H](n5cnc6c(N)ncnc65)[C@@H]4O)CO[C@@H]2[C@@H]3OP(O)(=S)OC[C@@]23CO[C@@H]([C@H](n4cc(C)c(=O)[nH]c4=O)O2)[C@@H]3O)c(=O)nc1N (some centres not stated)
Activity (Mus musculus [16]): Toxic | Activity (Mus musculus [17]): Toxic | Activity (Mus musculus [18]): Toxic | Activity (Mus musculus [5]): Active | Activity (Mus musculus [15]): Active
